Assay results from PMC6839502 (Journal of Alzheimer's Disease, 2019).
Like-named read-outs stand apart in the source and are kept apart here.

Legend:
[1] = assay type: in vivo, human; conditions: for AUCtau / Cmax / CL/F / Cmin / Rac (observed accumulation ratio) / Vz/F / AUCinf: geometric mean (% CV); for t1/2: arithmetic mean±SD
Summary of the method: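 Healthy adults (18–55 y) or older subjects (60–85 y) received oral QD doses for 14 days, fasted on Day 1. Plasma was sampled pre-dose and at 0.5, 1, 2, 4, 8, 12, and 24 h, plus 1.5 h (B8271001) or 6 h (B8271004). Day 14 sampling extended to 120 h. Urine was also collected. Samples were analysed by validated HPLC-MS/MS; plasma LLOQ 0.500 or 5.00 ng/mL, urine LLOQ 0.050 ng/mL. Parameters were derived by non-compartmental analysis.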

Cathepsin D (Cat D) = conditions: FP assay; cited from earlier work
[2] = 5 mg QD, Day 14, healthy adults
[3] = 15 mg QD, Day 1, healthy adults
[4] = 15 mg QD, Day 7, healthy adults
[5] = 15 mg QD, Day 14, healthy adults
[6] = 50 mg QD, Day 1, healthy adults
[7] = 50 mg QD, Day 1, healthy older subjects
[8] = 50 mg QD, Day 7, healthy adults
[9] = 50 mg QD, Day 14, healthy adults
[10] = 50 mg QD, Day 14, healthy older subjects
[11] = 50 mg or 125 mg QD, healthy older subjects
[12] = 125 mg QD, Day 1, healthy adults
[13] = 125 mg QD, Day 1, healthy older subjects
[14] = 125 mg QD, Day 7, healthy adults
[15] = 125 mg QD, Day 14, healthy adults
[16] = 125 mg QD, Day 14, healthy older subjects
[17] = 275 mg QD, Day 1, healthy adults
[18] = 275 mg QD, Day 7, healthy adults
[19] = 275 mg QD, Day 14, healthy adults
[20] = multiple doses, healthy adults (Part B)
[21] = single 3 mg fasted, healthy adults
[22] = single 12 mg fasted, healthy adults
[23] = single 40 mg fasted, healthy adults
[24] = single 160 mg fasted, healthy adults
[25] = single 200 mg fasted, healthy adults
[26] = single 200 mg fed, healthy adults
[27] = single 400 mg fasted, healthy adults
[28] = single 540 mg fasted, healthy adults

For C[C@H]1C[C@H]2CSC(N)=N[C@@]2(c2nc(NC(=O)c3ccc(OC(F)F)cn3)cs2)CO1 [PF-06751979], the AUCtau ([1]; 5 mg QD, Day 1, healthy adults) was 167.7 (18) ng.hr/mL, the Cmax ([1]; 5 mg QD, Day 1, healthy adults) was 10.12 (22) ng/mL and the Tmax ([1]; 5 mg QD, Day 1, healthy adults, median (range)) was 3.98 (2.03–12.3) h. The AUCtau ([1]; 5 mg QD, Day 7, healthy adults) was 395.2 (20) ng.h/mL, the Cmax ([1]; 5 mg QD, Day 7, healthy adults) was 20.68 (22) ng/mL and the Tmax ([1]; 5 mg QD, Day 7, healthy adults, median (range)) was 6.02 (3.95–8.05) h. The t1/2 [1, 2] was 37.15 ± 5.20 h, the AUCtau [1, 2] was 422.2 (20) ng.hr/mL and the CL/F [1, 2] was 197.1 (20) mL/min. For the same compound, the Cmax [1, 2] was 22.41 (23) ng/mL, the Cmin [1, 2] was 12.55 (22) ng/mL and the “Rac (observed accumulation ratio)” value [1, 2] was 2.52 (12). For the same compound, the Vz/F [1, 2] was 628.7 (18) L, the Tmax ([1]; 5 mg QD, Day 14, healthy adults, median (range)) was 4.01 (3.98–8.02) h and the AUCtau [1, 3] was 478.8 (20) ng.hr/mL. For the same compound, the Cmax [1, 3] was 28.90 (22) ng/mL, the Tmax ([1]; 15 mg QD, Day 1, healthy adults, median (range)) was 4.07 (4.00–7.83) h and the AUCtau [1, 4] was 1149 (12) ng.h/mL. For the same compound, the Cmax [1, 4] was 64.34 (12) ng/mL, the Tmax ([1]; 15 mg QD, Day 7, healthy adults, median (range)) was 4.02 (2.17–8.03) h and the t1/2 [1, 5] was 30.65 ± 3.19 h. The AUCtau [1, 5] was 1152 (13) ng.hr/mL, the CL/F [1, 5] was 216.9 (12) mL/min and the Cmax [1, 5] was 64.63 (14) ng/mL. For the same compound, the Cmin [1, 5] was 32.75 (14) ng/mL, the “Rac (observed accumulation ratio)” value [1, 5] was 2.41 (14) and the Vz/F [1, 5] was 573.2 (12) L. The Tmax ([1]; 15 mg QD, Day 14, healthy adults, median (range)) was 4.05 (4.02–7.87) h, the AUCtau [1, 6] was 1739 (14) ng.hr/mL and the Cmax [1, 6] was 120.6 (17) ng/mL. For the same compound, the Tmax ([1]; 50 mg QD, Day 1, healthy adults, median (range)) was 2.99 (1.02–4.07) h, the AUCtau [1, 7] was 1621 (22) ng.hr/mL and the Cmax [1, 7] was 102.9 (25) ng/mL. For the same compound, the Tmax ([1]; 50 mg QD, Day 1, healthy older subjects, median (range)) was 4.00 (2.02–7.98) h, the AUCtau [1, 8] was 4181 (20) ng.h/mL and the Cmax [1, 8] was 241.1 (20) ng/mL. For the same compound, the Tmax ([1]; 50 mg QD, Day 7, healthy adults, median (range)) was 3.83 (1.43–4.07) h, the t1/2 [1, 9] was 37.36 ± 5.91 h and the AUCtau [1, 9] was 4236 (24) ng.hr/mL. For the same compound, the CL/F [1, 9] was 196.9 (24) mL/min, the Cmax [1, 9] was 245.7 (21) ng/mL and the Cmin [1, 9] was 120.4 (25) ng/mL. The “Rac (observed accumulation ratio)” value [1, 9] was 2.43 (15), the Vz/F [1, 9] was 629.0 (27) L and the Tmax ([1]; 50 mg QD, Day 14, healthy adults, median (range)) was 3.00 (0.88–8.08) h. For the same compound, the t1/2 [1, 10] was 39.95 ± 3.18 h, the AUCtau [1, 10] was 4505 (20) ng.h/mL and the CL/F [1, 10] was 184.9 (20) mL/min. The Cmax [1, 10] was 256.4 (23) ng/mL, the Cmin [1, 10] was 135.8 (18) ng/mL and the Vz/F [1, 10] was 637.4 (23) L. For the same compound, the Tmax ([1]; 50 mg QD, Day 14, healthy older subjects, median (range)) was 4.00 (2.00–4.20) h, the “Median Tmax” value [1, 11] was 4 h and the “Steady state achieved by” value [1, 11] was at most 7 days. The AUCtau [1, 12] was 6380 (15) ng.hr/mL, the Cmax [1, 12] was 442.7 (20) ng/mL and the Tmax ([1]; 125 mg QD, Day 1, healthy adults, median (range)) was 4.00 (2.00–6.03) h. The AUCtau [1, 13] was 5238 (24) ng.hr/mL, the Cmax [1, 13] was 377.1 (30) ng/mL and the Tmax ([1]; 125 mg QD, Day 1, healthy older subjects, median (range)) was 4.00 (2.00–4.03) h. The AUCtau [1, 14] was 13810 (16) ng.h/mL, the Cmax [1, 14] was 818.7 (19) ng/mL and the Tmax ([1]; 125 mg QD, Day 7, healthy adults, median (range)) was 3.00 (2.00–6.00) h. The t1/2 [1, 15] was 30.73 ± 5.75 h, the AUCtau [1, 15] was 13990 (14) ng.hr/mL and the CL/F [1, 15] was 149.0 (14) mL/min. For the same compound, the Cmax [1, 15] was 837.6 (16) ng/mL, the Cmin [1, 15] was 390.3 (18) ng/mL and the “Rac (observed accumulation ratio)” value [1, 15] was 2.19 (11). For the same compound, the Vz/F [1, 15] was 390.5 (23) L, the Tmax ([1]; 125 mg QD, Day 14, healthy adults, median (range)) was 4.00 (2.00–12.00) h and the t1/2 [1, 16] was 40.76 ± 3.90 h. For the same compound, the AUCtau [1, 16] was 14750 (23) ng.h/mL, the CL/F [1, 16] was 141.4 (23) mL/min and the Cmax [1, 16] was 879.4 (28) ng/mL. The Cmin [1, 16] was 429.9 (23) ng/mL, the Vz/F [1, 16] was 496.1 (30) L and the Tmax ([1]; 125 mg QD, Day 14, healthy older subjects, median (range)) was 4.00 (2.00–4.03) h. The AUCtau [1, 17] was 13260 (18) ng.hr/mL, the Cmax [1, 17] was 983.0 (18) ng/mL and the Tmax ([1]; 275 mg QD, Day 1, healthy adults, median (range)) was 4.00 (2.00–4.00) h. The AUCtau [1, 18] was 31210 (14) ng.h/mL, the Cmax [1, 18] was 2000 (14) ng/mL and the Tmax ([1]; 275 mg QD, Day 7, healthy adults, median (range)) was 2.00 (2.00–4.00) h. For the same compound, the t1/2 [1, 19] was 37.79 ± 7.73 h, the AUCtau [1, 19] was 29470 (12) ng.hr/mL and the CL/F [1, 19] was 155.3 (13) mL/min. The Cmax [1, 19] was 1869 (14) ng/mL, the Cmin [1, 19] was 868.5 (15) ng/mL and the “Rac (observed accumulation ratio)” value [1, 19] was 2.27 (11). For the same compound, the Vz/F [1, 19] was 498.3 (27) L, the Tmax ([1]; 275 mg QD, Day 14, healthy adults, median (range)) was 4.00 (2.00–4.00) h and the “Mean of dose recovered unchanged in the urine” value ([1]; across the dose range studied, multiple doses) was 7–10%. For the same compound, the “Median Tmax” value ([1]; fasted state, single doses 3 mg to 540 mg and multiple doses up to 275 mg QD, healthy adults) was 3 to 4 h, the “Mean t1/2 across doses” value ([1]; healthy adults) was 29 to 39 h and the “Observed t1/2” value ([1]; healthy older subjects) was “approximately 40 h”. The “Plasma accumulation at Day 14” value ([1]; healthy older subjects) was 2.8 fold, the “Accumulation on Day 14” value [1, 20] was 2.1- to 2.5 fold and the “Steady state achieved by” value [1, 20] was at most 7 days. The t1/2 [1, 21] was 29.30 ± 0.60 h, the AUCinf [1, 21] was 289.7 (8) ng.hr/mL and the CL/F [1, 21] was 172.3 (8) mL/min. For the same compound, the Cmax [1, 21] was 8.4 (14) ng/mL, the Vz/F [1, 21] was 436.8 (6) L and the Tmax ([1]; single 3 mg fasted, healthy adults, median (range)) was 4.03 (4.00–8.00) h. The t1/2 [1, 22] was 32.94 ± 4.92 h, the AUCinf [1, 22] was 1142 (25) ng.hr/mL and the CL/F [1, 22] was 175.0 (25) mL/min. For the same compound, the Cmax [1, 22] was 27.4 (36) ng/mL, the Vz/F [1, 22] was 494.8 (20) L and the Tmax ([1]; single 12 mg fasted, healthy adults, median (range)) was 4.11 (2.0–12.00) h. For the same compound, the t1/2 [1, 23] was 32.12 ± 3.64 h, the AUCinf [1, 23] was 3121 (25) ng.hr/mL and the CL/F [1, 23] was 213.4 (25) mL/min. The Cmax [1, 23] was 78.7 (30) ng/mL, the Vz/F [1, 23] was 591.4 (26) L and the Tmax ([1]; single 40 mg fasted, healthy adults, median (range)) was 4.08 (2.00–8.05) h. The t1/2 [1, 24] was 39.33 ± 8.20 h, the AUCinf [1, 24] was 17050 (18) ng.hr/mL and the CL/F [1, 24] was 156.3 (18) mL/min. The Cmax [1, 24] was 530.8 (41) ng/mL, the Vz/F [1, 24] was 523.2 (25) L and the Tmax ([1]; single 160 mg fasted, healthy adults, median (range)) was 3.03 (1.87–4.08) h. For the same compound, the t1/2 [1, 25] was 35.20 ± 8.97 h, the AUCinf [1, 25] was 22850 (17) ng.hr/mL and the CL/F [1, 25] was 145.8 (17) mL/min. The Cmax [1, 25] was 643.2 (19) ng/mL, the Vz/F [1, 25] was 433.7 (18) L and the Tmax ([1]; single 200 mg fasted, healthy adults, median (range)) was 4.00 (2.00–6.07) h. The “Food effect on plasma exposure (Cmax and AUCinf)” value ([1]; single 200 mg fed vs fasted) was “no apparent food effect”, the t1/2 [1, 26] was 33.38 ± 6.25 h and the AUCinf [1, 26] was 23260 (15) ng.hr/mL. The CL/F [1, 26] was 143.3 (15) mL/min, the Cmax [1, 26] was 630.2 (9) ng/mL and the Vz/F [1, 26] was 408.1 (16) L. For the same compound, the Tmax ([1]; single 200 mg fed, healthy adults, median (range)) was 6.00 (4.00–8.00) h, the Tmax ([1]; single 200 mg in a fed state) was 6 h and the t1/2 [1, 27] was 34.70 ± 8.97 h. The AUCinf [1, 27] was 44980 (17) ng.hr/mL, the CL/F [1, 27] was 148.3 (17) mL/min and the Cmax [1, 27] was 1436.0 (10) ng/mL. The Vz/F [1, 27] was 433.0 (19) L, the Tmax ([1]; single 400 mg fasted, healthy adults, median (range)) was 3.02 (2.00–4.00) h and the t1/2 [1, 28] was 35.85 ± 8.10 h. The AUCinf [1, 28] was 63420 (9) ng.hr/mL, the CL/F [1, 28] was 142.0 (9) mL/min and the Cmax [1, 28] was 1829.0 (19) ng/mL. For the same compound, the Vz/F [1, 28] was 431.1 (19) L, the Tmax ([1]; single 540 mg fasted, healthy adults, median (range)) was 3.01 (2.00–6.02) h and the “Selectivity over Cathepsin D” value (Cathepsin D (Cat D)) was about 2500 fold.
